Experiments:
[1] = Drug metabolism in Colony-bred Chinese Bama minipig liver microsomes assessed as 5beta-hydroxylcinobufaginn formation per mg of protein at 100 uM at 37 degC after 30 mins by UFLC-ESI-MS analysis; type: ADME, Sus scrofa; conditions: pig, 0.5 h
How it was run: (§1)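 Liver microsomes (0.3 mg protein/ml) incubated with 100 µM substrate at 37°C for 30 min, in 100 mM potassium phosphate pH 7.4 with NADPH-generating system (1 mM NADP+, 10 mM glucose 6-phosphate, 1 unit/ml G6PDH, 4 mM MgCl2). Acetonitrile ≤1% final. Stopped with ice-cold acetonitrile and centrifuged. Metabolites identified by UFLC-ESI-MS and quantified by UFLC-DAD at 294 nm against authentic standard curves.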

[2] = system: Liver microsome; experiment: Drug metabolism in human liver microsomes assessed as 5beta-hydroxylcinobufagin formation at 100 uM at 37 degC after 30 mins […] in presence of 50 uM clomethiazole CYP2E1 inhibitor; type: ADME; conditions: 0.5 h
[3] = Drug metabolism in cynomolgus monkey liver microsomes assessed as 1alpha-hydroxylcinobufagin formation at 100 uM at 37 degC after 30 mins by UFLC-ESI-MS analysis in presence of NADPH-generating system; type: ADME, Macaca fascicularis; conditions: 0.5 h; how it was run: as §1
[4] = Ratio of Vmax/Km in Colony-bred Chinese Bama minipig liver microsomes assessed as 5beta-hydroxylcinobufaginn formation at 100 uM […] by UFLC-ESI-MS analysis; type: ADME, Sus scrofa; conditions: pig, 0.5 h
[5] = system: Liver microsome; experiment: Drug metabolism in beagle dog liver microsomes assessed as 1alpha-hydroxylcinobufagin formation at 100 uM at 37 degC after 30 mins by UFLC-ESI-MS analysis; type: ADME, Canis lupus familiaris; conditions: 0.5 h, read-out: Km(app); how it was run: as §1
[6] = system: Liver microsome; experiment: Drug metabolism in beagle dog liver microsomes assessed as 5beta-hydroxylcinobufaginn formation at 100 uM at 37 degC after 30 mins by UFLC-ESI-MS analysis; type: ADME, Canis lupus familiaris; conditions: 0.5 h, read-out: Km(app); how it was run: as §1
[7] = system: Liver microsome; experiment: Drug metabolism in beagle dog liver microsomes assessed as 1alpha-hydroxylcinobufagin formation per mg of protein at 100 uM at 37 degC after 30 mins by UFLC-ESI-MS analysis; type: ADME, Canis lupus familiaris; conditions: 0.5 h; how it was run: as §1
[8] = Drug metabolism in cynomolgus monkey liver microsomes assessed as 5beta-hydroxylcinobufaginn formation per mg of protein at 100 uM […] by UFLC-ESI-MS analysis; type: ADME, Macaca fascicularis; conditions: 0.5 h
[9] = Drug metabolism in Colony-bred Chinese Bama minipig liver microsomes assessed as 1alpha-hydroxylcinobufagin formation at 100 uM at 37 degC after 30 mins by UFLC-ESI-MS analysis in presence of 1 uM ketoconazole CYP3A4 inhibitor; type: ADME, Sus scrofa; conditions: pig, 0.5 h
How it was run: (§2)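 Chemical inhibition: selective P450 inhibitors (furafylline, sulfaphenazole, ketoconazole) added to liver microsome incubations in 100 mM potassium phosphate pH 7.4 with NADPH-generating system at 37°C. Hydroxylated metabolite formation quantified by UFLC at 294 nm against standards. Mean ± S.D. of three experiments in duplicate.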

[10] = system: Liver microsome; experiment: Drug metabolism in beagle dog liver microsomes assessed as 5beta-hydroxylcinobufaginn formation per mg of protein at 100 uM at 37 degC after 30 mins by UFLC-ESI-MS analysis; type: ADME, Canis lupus familiaris; conditions: 0.5 h; how it was run: as §1
[11] = Drug metabolism in Swiss-Hauschka (ICR) mouse liver microsomes assessed as 5beta-hydroxylcinobufaginn formation at 100 uM at 37 degC after 30 mins by UFLC-ESI-MS analysis; type: ADME; conditions: 0.5 h, read-out: Km(app); how it was run: as §1
[12] = system: Liver microsome; experiment: Drug metabolism in human liver microsomes assessed as 5beta-hydroxylcinobufagin formation at 100 uM at 37 degC after 30 mins by UFLC-ESI-MS analysis in presence of 2 uM montelukast CYP2C8 inhibitor; type: ADME; conditions: 0.5 h
How it was run: (§3)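 Pooled human liver microsomes (10 donors, both sexes) in 100 mM potassium phosphate pH 7.4 were incubated with CB and a selective P450 inhibitor. Reaction was started with NADPH-generating system after 3 min preincubation at 37°C and stopped with ice-cold acetonitrile. Hydroxylated products were quantified by UFLC-DAD at 294 nm; three experiments in duplicate.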

[13] = Drug metabolism in cynomolgus monkey liver microsomes assessed as 1alpha-hydroxylcinobufagin formation at 100 uM at 37 degC after 30 mins by UFLC-ESI-MS analysis in presence of 1 uM ketoconazole CYP3A4 inhibitor; type: ADME, Macaca fascicularis; conditions: 0.5 h; how it was run: as §2
[14] = system: Liver microsome; experiment: Drug metabolism in human liver microsomes assessed as 5beta-hydroxylcinobufagin formation at 100 uM at 37 degC after 30 mins by UFLC-ESI-MS analysis in presence of 10 uM quinidine CYP2D6 inhibitor; type: ADME; conditions: 0.5 h; how it was run: as §3
[15] = system: Liver microsome; experiment: Drug metabolism in human liver microsomes assessed as 5beta-hydroxylcinobufagin formation at 100 uM at 37 degC after 30 mins […] in presence of 2.5 uM 8-methoxypsoralen CYP2A6 inhibitor; type: ADME; conditions: 0.5 h
[16] = system: Liver microsome; experiment: Drug metabolism in human liver microsomes assessed as 1alpha-hydroxylcinobufagin formation at 100 uM at 37 degC after 30 mins by UFLC-ESI-MS analysis in presence of NADPH-generating system; type: ADME; conditions: 0.5 h
How it was run: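 CB (100 µM; acetonitrile ≤1% final) was incubated with pooled HLM (0.3 mg/ml) plus NADPH-generating system (1 mM NADP+, 10 mM glucose 6-phosphate, 1 unit/ml G6PDH, 4 mM MgCl2) in pH 7.4 phosphate buffer at 37°C for 30 min. Products were identified by UFLC-ESI-MS and quantified by UFLC-DAD at 294 nm.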

[17] = Drug metabolism in cynomolgus monkey liver microsomes assessed as 1alpha-hydroxylcinobufagin formation at 100 uM at 37 degC after 30 mins by UFLC-ESI-MS analysis in presence of 10 uM sulfaphenazole CYP2C9 inhibitor; type: ADME, Macaca fascicularis; conditions: 0.5 h; how it was run: as §2
[18] = Drug metabolism in Colony-bred Chinese Bama minipig liver microsomes assessed as 5beta-hydroxylcinobufaginn formation at 100 uM at 37 degC after 30 mins by UFLC-ESI-MS analysis; type: ADME, Sus scrofa; conditions: pig, 0.5 h, read-out: Km(app); how it was run: as §1
[19] = system: Liver microsome; experiment: Drug metabolism in human liver microsomes assessed as 5beta-hydroxylcinobufagin formation at 100 uM at 37 degC after 30 mins by UFLC-ESI-MS analysis in presence of 20 uM omeprazole CYP2C19 inhibitor; type: ADME; conditions: 0.5 h; how it was run: as §3
[20] = system: Liver microsome; experiment: Drug metabolism in human liver microsomes assessed as 1alpha-hydroxylcinobufagin formation per mg of protein at 100 uM at 37 degC […] by UFLC-ESI-MS analysis; type: ADME; conditions: 0.5 h
[21] = Drug metabolism in Swiss-Hauschka (ICR) mouse liver microsomes assessed as 1alpha-hydroxylcinobufagin formation at 100 uM at 37 degC after 30 mins by UFLC-ESI-MS analysis in presence of 10 uM sulfaphenazole CYP2C9 inhibitor; type: ADME; conditions: 0.5 h; how it was run: as §2
[22] = Drug metabolism in Colony-bred Chinese Bama minipig liver microsomes assessed as 1alpha-hydroxylcinobufagin formation at 100 uM at 37 degC after 30 mins by UFLC-ESI-MS analysis in presence of 10 uM furafylline CYP1A2 inhibitor; type: ADME, Sus scrofa; conditions: pig, 0.5 h; how it was run: as §2
[23] = system: Liver microsome; experiment: Drug metabolism in beagle dog liver microsomes assessed as 1alpha-hydroxylcinobufagin formation at 100 uM at 37 degC after 30 mins by UFLC-ESI-MS analysis in presence of 10 uM sulfaphenazole CYP2C9 inhibitor; type: ADME, Canis lupus familiaris; conditions: 0.5 h; how it was run: as §2
[24] = system: Liver microsome; experiment: Drug metabolism in human liver microsomes assessed as 5beta-hydroxylcinobufaginn formation per mg of protein at 100 uM […] by UFLC-ESI-MS analysis; type: ADME; conditions: 0.5 h
[25] = Drug metabolism in cynomolgus monkey liver microsomes assessed as 1alpha-hydroxylcinobufagin formation at 100 uM at 37 degC after 30 mins by UFLC-ESI-MS analysis; type: ADME, Macaca fascicularis; conditions: 0.5 h, read-out: Km(app); how it was run: as §1

Compound: CC(=O)O[C@H]1[C@H]2O[C@]23[C@@H]2CC[C@@H]4C[C@@H](O)CC[C@]4(C)[C@H]2CC[C@]3(C)[C@H]1c1ccc(=O)oc1 [CINOBUFAGIN]
- Vmax [1]: 0.65 nmol/min/mg
- Drug metabolism [2]: metabolite_detected
- Drug metabolism [3]: metabolite_detected
- Vmax/Km [4]: 54.6 µL/min/mg
- Km [5]: 3.3 µM
- Km [6]: 3.4 µM
- Vmax [7]: 1.28 nmol/min/mg
- Vmax [8]: 1.84 nmol/min/mg
- Drug metabolism [9]: metabolite_not_detected
- Vmax [10]: 0.44 nmol/min/mg
- Km [11]: 10.1 µM
- Drug metabolism [12]: metabolite_detected
- Drug metabolism [13]: metabolite_not_detected
- Drug metabolism [14]: metabolite_detected
- Drug metabolism [15]: metabolite_detected
- Drug metabolism [16]: metabolite_detected
- Drug metabolism [17]: metabolite_detected
- Km [18]: 11.9 µM
- Drug metabolism [19]: metabolite_detected
- Vmax [20]: 0.59 nmol/min/mg
- Drug metabolism [21]: metabolite_detected
- Drug metabolism [22]: metabolite_detected
- Drug metabolism [23]: metabolite_detected
- Vmax [24]: 1.17 nmol/min/mg
- Km [25]: 34.2 µM

From ChEMBL document CHEMBL3526081 (Drug Metab Dispos, 2011)
